Measured values from ChEMBL document CHEMBL5303300, “EUbOPEN Chemogenomics Library - Multiplex” (2023).
Where “and” joins values, the source holds several entries; their conditions need not be identical. Equal entries are not always repeated.

How the values were obtained:
[1] = test system: HEK-293T; test: Multiplex assay against HEK293T; assay type: toxicity, cell-based; conditions: human, number of replicates 2
How it was run: (§1)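 Live cells were stained at seeding with Hoechst33342, BioTracker Green Microtubule Cytoskeleton Dye, MitoTracker Red and Annexin V Alexa Fluor 680, then imaged on a CQ1 microscope at 37°C and 5% CO2 after compound addition. CellPathfinder machine-learning gating split cells into Hoechst high-intensity objects or normal cells. Normal cells were split into healthy, pyknosed or fragmented nuclei, and pyknosed cells into mitotic or apoptotic. Tubulin, mitochondrial-mass and membrane-permeability phenotypes are per cents of healthy-nucleus cells.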

[2] = test system: U2OS; test: Multiplex assay against U2OS; assay type: toxicity, cell-based; conditions: human, number of replicates 2; how it was run: as §1
[3] = 24 h, 1 µM, compound concentration 1 uM
[4] = 24 h, 10 µM, compound concentration 10 uM
[5] = 48 h, 1 µM, compound concentration 1 uM
[6] = 48 h, 10 µM, compound concentration 10 uM
[7] = 12 h, 1 µM, compound concentration 1 uM
[8] = 12 h, 10 µM, compound concentration 10 uM

Q: Which results are given for `CC1=C(C)C(=O)C(C(CCCCCC(=O)O)c2ccccc2)=C(C)C1=O` (stereo not drawn) [SERATRODAST]?
A: Population Tubulin-Different-Phenotype (%) [1, 3]: 19% and 16%; Total Cell Count [1, 3]: 827 and 1038; Population Apoptotic (%) [1, 4]: 28% and 42%; Population Fragmented Nuclei (%) [1, 4]: 8% and 7%; Population Healthy Nuclei (%) [1, 4]: 86%; Population Hoechst High Intensity Objects (%) [1, 4]: 9% and 6%; Population Membrane Permeable-Phenotype (%) [1, 4]: 6% and 3%; Population Mitochondria Different-Phenotype (%) [1, 4]: 3% and 4%; Population Mitotic Cells (%) [1, 4]: 71% and 57%; Population Normal (%) [1, 4]: 90% and 93%; Population Pyknosed Nuclei (%) [1, 4]: 4% and 6%; Population Tubulin-Different-Phenotype (%) [1, 4]: 29% and 35%; Total Cell Count [1, 4]: 1313 and 975; Population Apoptotic (%) [1, 5]: 22% and 13%; Population Fragmented Nuclei (%) [1, 5]: 15% and 14%; Population Healthy Nuclei (%) [1, 5]: 81% and 83%; Population Hoechst High Intensity Objects (%) [1, 5]: 8%; Population Membrane Permeable-Phenotype (%) [1, 5]: 4% and 5%; Population Mitochondria Different-Phenotype (%) [1, 5]: 1% and 0%; Population Mitotic Cells (%) [1, 5]: 77% and 86%; Population Normal (%) [1, 5]: 91%; Population Pyknosed Nuclei (%) [1, 5]: 3% and 2%; Population Tubulin-Different-Phenotype (%) [1, 5]: 5%; Total Cell Count [1, 5]: 2229 and 2490; Population Apoptotic (%) [1, 6]: 6% and 13%; Population Fragmented Nuclei (%) [1, 6]: 25% and 16%; Population Healthy Nuclei (%) [1, 6]: 73% and 80%; Population Hoechst High Intensity Objects (%) [1, 6]: 9% and 8%; Population Membrane Permeable-Phenotype (%) [1, 6]: 11% and 5%; Population Mitochondria Different-Phenotype (%) [1, 6]: 0%; Population Mitotic Cells (%) [1, 6]: 93% and 86%; Population Normal (%) [1, 6]: 91%; Population Pyknosed Nuclei (%) [1, 6]: 1% and 2%; Population Tubulin-Different-Phenotype (%) [1, 6]: 15% and 21%; Total Cell Count [1, 6]: 3510 and 2285; Population Apoptotic (%) [2, 7]: 66% and 64%; Population Fragmented Nuclei (%) [2, 7]: 11% and 5%; Population Healthy Nuclei (%) [2, 7]: 80% and 84%; Population Hoechst High Intensity Objects (%) [2, 7]: 0%; Population Membrane Permeable-Phenotype (%) [2, 7]: 3% and 2%; Population Mitochondria Different-Phenotype (%) [2, 7]: 3% and 0%; Population Mitotic Cells (%) [2, 7]: 33% and 36%; Population Normal (%) [2, 7]: 100%; Population Pyknosed Nuclei (%) [2, 7]: 8% and 9%; Population Tubulin-Different-Phenotype (%) [2, 7]: 100% and 92%; Population Apoptotic (%) [2, 8]: 75% and 37%; Population Healthy Nuclei (%) [2, 8]: 68% and 84%; Population Hoechst High Intensity Objects (%) [2, 8]: 0%; Population Membrane Permeable-Phenotype (%) [2, 8]: 0% and 1%; Population Mitochondria Different-Phenotype (%) [2, 8]: 0%; Population Mitotic Cells (%) [2, 8]: 25% and 62%; Population Normal (%) [2, 8]: 100%; Population Pyknosed Nuclei (%) [2, 8]: 5% and 11%; Population Tubulin-Different-Phenotype (%) [2, 8]: 80% and 94%; Population Apoptotic (%) [2, 3]: 75% and 54%; Population Fragmented Nuclei (%) [2, 3]: 7% and 2%; Population Healthy Nuclei (%) [2, 3]: 82% and 88%; Population Hoechst High Intensity Objects (%) [2, 3]: 0%; Population Membrane Permeable-Phenotype (%) [2, 3]: 3%; Population Mitochondria Different-Phenotype (%) [2, 3]: 3% and 1%; Population Mitotic Cells (%) [2, 3]: 25% and 45%; Population Normal (%) [2, 3]: 100%; Population Pyknosed Nuclei (%) [2, 3]: 10% and 8%; Population Tubulin-Different-Phenotype (%) [2, 3]: 100% and 92%; Population Apoptotic (%) [2, 4]: 50% and 66%; Population Healthy Nuclei (%) [2, 4]: 70% and 88%; Population Hoechst High Intensity Objects (%) [2, 4]: 0%; Population Membrane Permeable-Phenotype (%) [2, 4]: 1% and 2%; Population Mitochondria Different-Phenotype (%) [2, 4]: 1% and 0%; Population Mitotic Cells (%) [2, 4]: 50% and 33%; Population Normal (%) [2, 4]: 100%; Population Pyknosed Nuclei (%) [2, 4]: 6%; Population Tubulin-Different-Phenotype (%) [2, 4]: 92%; Population Apoptotic (%) [2, 5]: 33% and 43%; Population Fragmented Nuclei (%) [2, 5]: 4% and 3%; Population Healthy Nuclei (%) [2, 5]: 89% and 91%; Population Hoechst High Intensity Objects (%) [2, 5]: 0%; Population Membrane Permeable-Phenotype (%) [2, 5]: 0% and 1%; Population Mitochondria Different-Phenotype (%) [2, 5]: 0%; Population Mitotic Cells (%) [2, 5]: 66% and 56%; Population Normal (%) [2, 5]: 100%; Population Pyknosed Nuclei (%) [2, 5]: 5% and 4%; Population Tubulin-Different-Phenotype (%) [2, 5]: 100% and 94%; Population Apoptotic (%) [2, 6]: 58%; Population Fragmented Nuclei (%) [2, 6]: 12% and 3%; Population Healthy Nuclei (%) [2, 6]: 79% and 90%; Population Hoechst High Intensity Objects (%) [2, 6]: 0%; Population Membrane Permeable-Phenotype (%) [2, 6]: 0% and 2%; Population Mitochondria Different-Phenotype (%) [2, 6]: 0%; Population Mitotic Cells (%) [2, 6]: 41%; Population Normal (%) [2, 6]: 99%; Population Pyknosed Nuclei (%) [2, 6]: 8% and 6%; Population Tubulin-Different-Phenotype (%) [2, 6]: 89% and 95%
